Measured values: ChEMBL document CHEMBL1142068, “Reduced susceptibility to polyenes associated with a missense mutation in the ERG6 gene in a clinical isolate of Candida glabrata with pseudohyphal growth” (2007)
In brackets after ≈: the same amount, converted by molar mass. Activity calls are given as the source filed them. No cut-off for these calls is given here.

Columns and labels:
Nakaseomyces glabratus [1] = test: Susceptibility of Candida glabrata 21229F34 isolate with URA3 by disk diffusion method; format: functional
Nakaseomyces glabratus [2] = test: Susceptibility of polyene-resistant Candida glabrata 21229 isolate at 10 ug by disk diffusion method; format: functional; details: read-out: IZ
Method in brief: (§1)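 Disk diffusion on Casitone agar (pH 7.2, chloramphenicol 0.5 g/liter) with drug tablets. Tablet drug contents: voriconazole 1 μg, itraconazole 8 μg, amphotericin B/miconazole/clotrimazole 10 μg, fluconazole/ketoconazole 15 μg, nystatin 50 μg. Read-out is growth inhibition zone diameter (mm), mean of triplicates. Isolates were compared by Wilcoxon-Mann-Whitney test, unilateral α = 0.05.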

Nakaseomyces glabratus [3] = test: Susceptibility of Candida glabrata 21231 isolate at 10 ug by disk diffusion method; format: functional; details: read-out: IZ
Method in brief: (§2)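 Disk diffusion was run on Casitone agar (pH 7.2) with Neosensitab tablets. Tablets held 10 μg for amphotericin B, econazole, miconazole and clotrimazole, and 8 μg for itraconazole. Read-out is the inhibition-zone diameter in mm, as the mean of triplicates. Isolates were compared by Wilcoxon-Mann-Whitney test, unilateral α = 0.05.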

Nakaseomyces glabratus [4] = test: Susceptibility of Candida glabrata 21229C218 isolate expressing ERG6 gene by disk diffusion method; format: functional
Method in brief: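 Complemented ura3 derivative carrying a plasmid-borne ERG6 copy was selected on selective medium. Amphotericin B susceptibility was tested by disk diffusion on Casitone agar (pH 7.2) with Neosensitab tablets. Read-out is the growth-inhibition zone diameter in mm.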

Nakaseomyces glabratus [5] = test: Antimicrobial activity against polyene-resistant Candida glabrata 21229 isolate by E-test; format: functional
Nakaseomyces glabratus [6] = test: Susceptibility of polyene-resistant Candida glabrata 21229 isolate by disk diffusion method; format: functional; method in brief: as §1
Nakaseomyces glabratus [7] = test: Antimicrobial activity against Candida glabrata 21231 isolate by E-test; format: functional
Nakaseomyces glabratus [8] = test: Growth inhibition of polyene-resistant Candida glabrata 21229 isolate in YEPD agar plates at 4 mg/ml; format: functional, organism-based
Nakaseomyces glabratus [9] = test: Growth inhibition of Candida glabrata 21231 isolate in YEPD agar plates at 4 mg/ml; format: functional, organism-based
Method in brief: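 Dye susceptibility on YEPD agar plates with dye at increasing levels from 0.1 to 4 mg/ml. Inocula ranged from 2 × 10^6 to 2 × 10^2 cells. The read-out is the minimum dye concentration that inhibited growth of the same quantity of cells.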

Nakaseomyces glabratus [10] = test: Susceptibility of polyene-resistant Candida glabrata 21229 isolate at 8 ug by disk diffusion method; format: functional; details: read-out: IZ; method in brief: as §1
Nakaseomyces glabratus [11] = test: Susceptibility of Candida glabrata 21231 isolate at 8 ug by disk diffusion method; format: functional; details: read-out: IZ; method in brief: as §2
Nakaseomyces glabratus [12] = test: Susceptibility of polyene-resistant Candida glabrata 21229 isolate at 1 ug by disk diffusion method; format: functional; method in brief: as §1
Nakaseomyces glabratus [13] = test: Susceptibility of Candida glabrata 21231 isolate at 15 ug by disk diffusion method; format: functional; details: read-out: IZ; method in brief: as §1
Nakaseomyces glabratus [14] = test: Susceptibility of polyene-resistant Candida glabrata 21229 isolate at 15 ug by disk diffusion method; format: functional; details: read-out: IZ; method in brief: as §1
Nakaseomyces glabratus [15] = test: Susceptibility of Candida glabrata 21231 isolate at 50 ug by disk diffusion method; format: functional, organism-based; method in brief: as §1
Nakaseomyces glabratus [16] = test: Susceptibility of polyene-resistant Candida glabrata 21229 isolate at 50 ug by disk diffusion method; format: functional, organism-based; method in brief: as §1

| Compound | zone of inhibition at 10 µg/disc (Nakaseomyces glabratus [2]) | zone of inhibition at 10 µg/disc (Nakaseomyces glabratus [3]) | MIC (Nakaseomyces glabratus [5]) | MIC (Nakaseomyces glabratus [7]) | also measured |
| --- | --- | --- | --- | --- | --- |
| C[C@@H]1[C@H](O)[C@@H](C)/C=C/C=C/C=C/C=C/C=C/C=C/C=C/[C@H](O[C@@H]2O[C@H](C)[C@@H](O)[C@H](N)[C@@H]2O)C[C@@H]2O[C@](O)(C[C@@H](O)C[C@@H](O)[C@H](O)CC[C@@H](O)C[C@@H](O)CC(=O)O[C@H]1C)C[C@H](O)[C@H]2C(=O)O [AMPHOTERICIN B] | 13 mm | 34 mm | 1.3 µg/mL (≈ 1.41 µM) | 0.029 µg/mL (≈ 0.0314 µM) | inhibition zone (IZ) (Nakaseomyces glabratus [1]): 16 mm; inhibition zone (IZ) (Nakaseomyces glabratus [4]): 30 mm; inhibition zone (IZ) (Nakaseomyces glabratus [6]): 16 mm |
| Nc1c(/N=N/c2ccc(-c3ccc(/N=N/c4cc(S(=O)(=O)O)c5ccccc5c4N)cc3)cc2)cc(S(=O)(=O)O)c2ccccc12 |  |  |  |  | Activity (Nakaseomyces glabratus [8]): inactive; Activity (Nakaseomyces glabratus [9]): inactive |
| CCC(C)n1ncn(-c2ccc(N3CCN(c4ccc(OCC5COC(Cn6cncn6)(c6ccc(Cl)cc6Cl)O5)cc4)CC3)cc2)c1=O (stereo not drawn) [ITRACONAZOLE] |  |  | 1.8 µg/mL (≈ 2.55 µM) | 18.7 µg/mL (≈ 26.5 µM) | zone of inhibition at 8 µg/disc (Nakaseomyces glabratus [10]): 30 mm; zone of inhibition at 8 µg/disc (Nakaseomyces glabratus [11]): 16 mm |
| C[C@@H](c1ncncc1F)[C@](O)(Cn1cncn1)c1ccc(F)cc1F [VORICONAZOLE] |  |  | 0.047 µg/mL (≈ 0.135 µM) | 0.125 µg/mL (≈ 0.358 µM) | zone of inhibition at 1 µg/disc (Nakaseomyces glabratus [12]; Nakaseomyces glabratus, 21229, read-out: IZ): 43 mm; zone of inhibition at 1 µg/disc (Nakaseomyces glabratus [12]; read-out: IZ): 43 mm |
| Clc1ccc(COC(Cn2ccnc2)c2ccc(Cl)cc2Cl)c(Cl)c1 (stereo not drawn) [MICONAZOLE] | 30 mm | 18 mm |  |  |  |
| CC[C@H](C)C[C@H](C)CCCCCCCCC(=O)N[C@H]1C[C@@H](O)[C@@H](NCCN)NC(=O)[C@@H]2[C@@H](O)CCN2C(=O)[C@H]([C@H](O)CCN)NC(=O)[C@H]([C@H](O)[C@@H](O)c2ccc(O)cc2)NC(=O)[C@@H]2C[C@@H](O)CN2C(=O)[C@H]([C@@H](C)O)NC1=O [CASPOFUNGIN] |  |  | 0.024 µg/mL (≈ 0.022 µM) | 0.023 µg/mL (≈ 0.021 µM) |  |
| Clc1ccccc1C(c1ccccc1)(c1ccccc1)n1ccnc1 [CLOTRIMAZOLE] | 40 mm | 26 mm |  |  |  |
| OC(Cn1cncn1)(Cn1cncn1)c1ccc(F)cc1F [FLUCONAZOLE] |  |  | 1 µg/mL (≈ 3.27 µM) | 3.7 µg/mL (≈ 12.1 µM) | zone of inhibition at 15 µg/disc (Nakaseomyces glabratus [13]): 20 mm; zone of inhibition at 15 µg/disc (Nakaseomyces glabratus [14]): 50 mm |
| NYSTATIN |  |  |  |  | inhibition zone (IZ) (Nakaseomyces glabratus [15]): 34 mm; inhibition zone (IZ) (Nakaseomyces glabratus [16]): 16 mm |
| CC(=O)N1CCN(c2ccc(OCC3COC(Cn4ccnc4)(c4ccc(Cl)cc4Cl)O3)cc2)CC1 (stereo not drawn) [KETOCONAZOLE] |  |  | 0.034 µg/mL (≈ 0.064 µM) | 0.136 µg/mL (≈ 0.256 µM) | zone of inhibition at 15 µg/disc (Nakaseomyces glabratus [13]): 24 mm; zone of inhibition at 15 µg/disc (Nakaseomyces glabratus [14]): 50 mm |
